The test system of data set [1] is Mus musculus. In words: Inhibition of TNF-alpha production in Freund's complete adjuvant-induced mouse at 50 mg/kg, ip administered 40 mins before CFA challenge measured after 2 hrs by ELISA. The data set is classed as functional, organism-based. Set-up: dose 50 mg/kg. The method, boiled down:
(§1)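 CFA was given intraplantar, with ip dosing (2% DMSO/saline vehicle) 40 min earlier. At 2 h, paw skin was taken under terminal halothane anesthesia. Tissue was extracted (100 mg/mL PBS with 0.4 M NaCl, 0.05% Tween 20 and protease inhibitors) and centrifuged at 3000g for 10 min. Supernatant was assayed by mouse ELISA, in pg/mL. n = 6/group.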

Data set [2] concerns Mus musculus. In words: Toxicity in mouse assessed as gastric ulcer at 100 mg/kg, ip for seven consecutive days relative to control. The data set is classed as organism-based, Stomach. On the set-up: dose 100 mg/kg, route intraperitoneal. The following applies: in vivo. The essentials:
(§2)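 After 7 daily ip doses, stomachs were cryosectioned at 3 μm and stained with H&E. Sections were scored blind 0–4 for inflammatory infiltrate, edema, epithelial loss and necrosis. Ten fields (40×) were read per section, means ± SEM.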

Data set [3] has as its system Mus musculus. In words: Antinociceptive activity against formalin-induced pain in mouse assessed as paw licking during late phase (10 to 60 mins) at 100 mg/kg, ip administered 40 mins before formalin challenge. Set-up: dose 100 mg/kg. The data set is classed as functional, organism-based. The essentials:
(§3)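 Mice were acclimated 30 min in an observation chamber, then given 20 μL of 2.5% formalin sc into the dorsal hind paw. Dosing was ip (2% DMSO/saline vehicle) 40 min beforehand. Time spent licking the injected paw was scored over 0–10 min and 10–60 min. n = 6/group, means ± SEM, ANOVA with Tukey.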

In data set [4] the test system is Mus musculus. Briefly: Toxicity in mouse assessed as change in general appearance at 100 mg/kg, ip for seven consecutive days relative to control. The settings on record: in vivo. It is filed as organism-based. On the set-up: dose 100 mg/kg, route intraperitoneal. The essentials:
(§4)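 Mice were weighed and dosed ip once daily for 7 consecutive days, vehicle controls alongside, and monitored for toxic signs and general appearance. At the end, retro-orbital blood was taken under light anesthesia for leukocyte counts. Serum, from blood centrifuged at 2500 rpm for 15 min without anticoagulant, was used for ALT and AST.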

In data set [5] the test system is Mus musculus. Briefly: Neurotoxicity in mouse assessed as effect on motor coordination by measuring reduced latency at 100 mg/kg, ip after 40 mins by rotarod test. The data set is classed as toxicity, organism-based. On the set-up: dose 100 mg/kg, route intraperitoneal. The settings on record: in vivo. The essentials: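 Mice were pre-selected 24 h earlier for staying on the bar for two 120 s periods. Rotarod was a 3 cm bar at 5 rpm. Mice were tested 40 min after ip dosing, with diazepam 10 mg/kg ip as reference. Time on the rod was recorded up to 120 s. n = 6/group.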
A general note: Falling from the rotarod earlier than controls is read as motor impairment.

The subject of data set [6] is Mus musculus. In words: Toxicity in mouse assessed as liver function measuring serum AST level at 100 mg/kg, ip for seven consecutive days relative to control. The data set is classed as organism-based. Set-up: dose 100 mg/kg, route intraperitoneal. The following applies: in vivo. The method, boiled down: as §4
Data set [7] concerns Mus musculus. Briefly: Toxicity in mouse assessed as necrosis in gastric mucosa at 50 mg/kg, ip for seven consecutive days relative to control. The data set is classed as organism-based. On the set-up: dose 50 mg/kg, route intraperitoneal. The settings on record: in vivo. The method, boiled down:
as §2

Data set [8] has as its system Mus musculus. Briefly: Toxicity in mouse assessed as gastric inflammation at 50 mg/kg, ip for seven consecutive days relative to control. The data set is classed as organism-based, Stomach. On the set-up: dose 50 mg/kg, route intraperitoneal. The following applies: in vivo. The method, boiled down:
as §2

Data set [9] has as its system Mus musculus. Briefly: Toxicity in mouse assessed as gastric ulcer at 50 mg/kg, ip for seven consecutive days relative to control. It is filed as organism-based, Stomach. On the set-up: dose 50 mg/kg, route intraperitoneal. The following applies: in vivo. The method, boiled down:
as §2

Data set [10] concerns Mus musculus. In words: Inhibition of TNF-alpha production in Freund's complete adjuvant-induced mouse at 100 mg/kg, ip administered 40 mins before CFA challenge measured after 2 hrs by ELISA. The data set is classed as functional, organism-based. Set-up: dose 100 mg/kg. The essentials:
as §1
In general terms: In an ELISA, binding on a coated surface is turned into a signal by an enzyme label.

In data set [11] the test system is Mus musculus. Briefly: Antinociceptive activity against formalin-induced pain in mouse assessed as paw licking during early phase (0 to 10 mins) at 100 mg/kg, ip administered 40 mins before formalin challenge. The data set is classed as functional, organism-based. Set-up: dose 100 mg/kg. The method, boiled down:
as §3

Data set [12] concerns Mus musculus. In words: Toxicity in mouse assessed as renal function measuring serum urea level at 50 mg/kg, ip for seven consecutive days relative to control. Set-up: dose 50 mg/kg, route intraperitoneal. The data set is classed as organism-based. The following applies: in vivo. The method, boiled down:
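Once-daily ip dosing for seven consecutive days in male mice (22–28 g), with vehicle (2% DMSO in saline) as control. At the end of treatment, blood taken from the retro-orbital plexus under light anesthesia. Serum obtained without anticoagulant by centrifugation at 2500 rpm for 15 min, then assayed biochemically for urea and creatinine. Means ± SEM, 6–9 animals per group.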

In data set [13] the test system is Mus musculus. Briefly: Antinociceptive activity against Freund's complete adjuvant-induced paw inflammation in mouse assessed as reduction in paw edema at 100 mg/kg, ip administered 40 mins before CFA challenge measured after 6 hrs. It is filed as functional, organism-based. Set-up: dose 100 mg/kg. The method, boiled down: (§5)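 CFA (20 μL, 1 mg/mL heat-killed M. tuberculosis) was injected sc into the right hind plantar surface. Treatment was ip in 2% DMSO/saline 40 min before. Paw volume was read by plethysmometer before and after CFA, and edema taken as the volume difference (mm3/paw). n = 6 mice/group, means ± SEM, two-way ANOVA with Bonferroni.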

In data set [14] the test system is Mus musculus. Briefly: Toxicity in mouse assessed as gastric inflammation at 100 mg/kg, ip for seven consecutive days relative to control. It is filed as organism-based, Stomach. Set-up: dose 100 mg/kg, route intraperitoneal. The following applies: in vivo. The essentials: as §2
For data set [15], the system named is Mus musculus. Briefly: Toxicity in mouse assessed as reduction in corporal mass at 50 mg/kg, ip for seven consecutive days relative to control. It is filed as organism-based. On the set-up: dose 50 mg/kg, route intraperitoneal. The settings on record: in vivo. The method, boiled down: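 Male mice (22–28 g) weighed and dosed once daily ip for seven consecutive days with test agent or vehicle (2% DMSO in saline). Body mass, general appearance and toxic signs followed and compared with vehicle-treated mice. Data are means ± SEM, 6–9 animals per group.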

Data set [16] relates to Mus musculus. In words: Toxicity in mouse assessed as liver function measuring serum AST level at 50 mg/kg, ip for seven consecutive days relative to control. The data set is classed as organism-based. Set-up: dose 50 mg/kg, route intraperitoneal. The following applies: in vivo. The essentials: as §4
For data set [17], the system named is Mus musculus. In words: Antinociceptive activity against Freund's complete adjuvant-induced paw inflammation in mouse assessed as reduction in mechanical hyperalgesia at 100 mg/kg, ip administered 40 mins before CFA challenge measured after 2 to 6 hrs. The data set is classed as functional, organism-based. On the set-up: dose 100 mg/kg. The essentials:
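Mice, lightly halothane-anesthetized, got 20 μL complete Freund's adjuvant (1 mg/mL heat-killed M. tuberculosis in paraffin oil/mannide monooleate) sc into the right hind plantar surface. Treatment was ip in 2% DMSO/saline 40 min before CFA. Mechanical threshold was read with von Frey filaments by the up-down method at 2, 4 and 6 h. n = 6 mice/group, means ± SEM, two-way ANOVA with Bonferroni.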

The subject of data set [18] is Mus musculus. Briefly: Effect on baseline nociceptive threshold in Freund's complete adjuvant-induced mouse at 50 to 100 mg/kg, ip administered 40 mins before CFA challenge measured 2 to 6 hrs. The data set is classed as functional, organism-based.
In data set [19] the test system is Mus musculus. Briefly: Antinociceptive activity against Freund's complete adjuvant-induced paw inflammation in mouse assessed as reduction in paw edema at 100 mg/kg, ip administered 40 mins before CFA challenge measured after 2 hrs. It is filed as functional, organism-based. On the set-up: dose 100 mg/kg. The method, boiled down:
as §5

Data set [20] relates to Mus musculus. In words: Antinociceptive activity against formalin-induced pain in mouse assessed as paw licking during late phase (10 to 60 mins) at 50 mg/kg, ip administered 40 mins before formalin challenge. The data set is classed as functional, organism-based. On the set-up: dose 50 mg/kg. The method, boiled down: as §3
The subject of data set [21] is Mus musculus. In words: Antinociceptive activity against Freund's complete adjuvant-induced paw inflammation in mouse assessed as reduction in paw edema at 100 mg/kg, ip administered 40 mins before CFA challenge measured after 4 hrs. It is filed as functional, organism-based. Set-up: dose 100 mg/kg. The essentials:
as §5

Each structure is given as a SMILES string. The source made the active and inactive calls.

Among the data in ChEMBL document CHEMBL1833877, “Antinociceptive properties of bergenin” (J Nat Prod, 2011) are inhibition and Activity values, retold here.

For the compound `COc1c(O)cc2c(c1O)[C@@H]1O[C@H](CO)[C@@H](O)[C@H](O)[C@H]1OC2=O` [BERGENIN], the inhibition result with Mus musculus [1] and in the data set on Mus musculus [10] was “Active” each time. Also, the Activity entry in the data set on Mus musculus [2], in the data set with Mus musculus [4], in the data set on Mus musculus [5], with Mus musculus [6], in the data set with Mus musculus [7] and in the data set on Mus musculus [8] was “Non-toxic” in each case. Moreover, the Activity result with Mus musculus [9], in the data set with Mus musculus [12], in the data set on Mus musculus [14], in the data set on Mus musculus [15] and in the data set with Mus musculus [16] was “Non-toxic” in each case. The result in the data set with Mus musculus [3], in the data set with Mus musculus [11], in the data set with Mus musculus [17], in the data set on Mus musculus [19], with Mus musculus [20] and in the data set with Mus musculus [21] was Active. Also, the result with Mus musculus [13] and in the data set with Mus musculus [18] was inactive.
